# Test results reported in ChEMBL document CHEMBL1139324, “Chemical modification and biological evaluation of new semisynthetic derivatives of 28,29-Didehydronystatin A1 (S44HP), a genetically engineered antifungal polyene macrolide antibiotic” (J Med Chem, 2009).
# Columns and labels:
# Candida albicans [1] = assay: Antifungal activity against Candida albicans ATCC 14053 after 48 hrs by broth microdilution method; type: functional; conditions: ATCC 14053, 48 h
# Summary of the method: (§1)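 Yeast susceptibility by broth microdilution per NCCLS M27-A in 96-well plates. MIC is the lowest concentration inhibiting growth. Where repeat runs fully coincided, a single value is reported.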
# Vanrija humicola = assay: Antifungal activity against Cryptococcus humicolus ATCC 9949 after 48 hrs by broth microdilution method; type: functional; conditions: ATCC 9949, 48 h; summary of the method: as §1
# Aspergillus niger = assay: Antifungal activity against Aspergillus niger ATCC 16404 after 48 hrs by broth microdilution method; type: functional; conditions: ATCC 16404, 48 h
# Summary of the method: (§2)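 Susceptibility of filamentous fungi (molds) by broth microdilution per NCCLS M38-A in 96-well microplates. The MIC is read as the lowest inhibitory concentration. It is given as one number when replicate data fully agreed.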
# Fusarium oxysporum = assay: Antifungal activity against Fusarium oxysporum VKM F-140 after 48 hrs by broth microdilution method; type: functional; summary of the method: as §2
# [2] = Toxicity against human erythrocytes assessed as hemolytic activity at 5 ug/ml; type: cell-based, Erythrocyte; conditions: read-out: Activity
# Summary of the method: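 Lysis of erythrocytes in defibrinated human blood was measured under buffered conditions with compound at 5 µg/mL. Percent hemolysis is the mean of blood samples from two donors.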
# Candida albicans [3] = assay: Antifungal activity against Candida albicans ATCC 10231after 48 hrs by broth microdilution method; type: functional; conditions: ATCC 10231, 48 h
SMILES,MIC (Candida albicans [1]) [µg/mL],MIC (Vanrija humicola) [µg/mL],MIC (Aspergillus niger) [µg/mL],MIC (Fusarium oxysporum) [µg/mL],hemolysis at 5 ug/ml [2] [%],MIC50 (Candida albicans [3]) [µg/mL],MIC90 (Candida albicans [3]) [µg/mL]
COC(=O)[C@H](CO)NC(=O)[C@H]1[C@@H]2C[C@@H](O[C@H]3O[C@@H](C)[C@H](O)[C@@H](N)[C@H]3O)/C=C/C=C/C=C/C=C/C=C/C=C/C=C/[C@H](C)[C@@H](O)[C@@H](C)[C@H](C)OC(=O)C[C@H](O)C[C@H](O)C[C@H](O)CC[C@@H](O)[C@H](O)C[C@](O)(C[C@@H]1O)O2,2,2,2,4,14,,
CNC(=O)[C@H]1[C@@H]2C[C@@H](O[C@H]3O[C@@H](C)[C@H](O)[C@@H](N)[C@H]3O)/C=C/C=C/C=C/C=C/C=C/C=C/C=C/[C@H](C)[C@@H](O)[C@@H](C)[C@H](C)OC(=O)C[C@H](O)C[C@H](O)C[C@H](O)CC[C@@H](O)[C@H](O)C[C@](O)(C[C@@H]1O)O2,2,1,2,8,5,,
C[C@@H]1[C@H](O)[C@@H](C)/C=C/C=C/C=C/C=C/C=C/C=C/C=C/[C@H](O[C@H]2O[C@@H](C)[C@H](O)[C@@H](N)[C@H]2O)C[C@@H]2O[C@](O)(C[C@@H](O)[C@H](O)CC[C@@H](O)C[C@@H](O)C[C@@H](O)CC(=O)O[C@H]1C)C[C@H](O)[C@H]2C(N)=O,2,2,4,4,8,,
CCOC(=O)CNC(=O)[C@H]1[C@@H]2C[C@@H](O[C@H]3O[C@@H](C)[C@H](O)[C@@H](N)[C@H]3O)/C=C/C=C/C=C/C=C/C=C/C=C/C=C/[C@H](C)[C@@H](O)[C@@H](C)[C@H](C)OC(=O)C[C@H](O)C[C@H](O)C[C@H](O)CC[C@@H](O)[C@H](O)C[C@](O)(C[C@@H]1O)O2,1,1,2,4,38,0.15,0.36
COC(=O)C(CO)NC(=O)[C@H]1[C@@H]2C[C@@H](O[C@H]3O[C@@H](C)[C@H](O)[C@@H](N)[C@H]3O)/C=C/C=C/C=C/C=C/C=C/C=C/C=C/[C@H](C)[C@@H](O)[C@@H](C)[C@H](C)OC(=O)C[C@H](O)C[C@H](O)C[C@H](O)CC[C@@H](O)[C@H](O)C[C@](O)(C[C@@H]1O)O2 (stereo partly specified),2,2,4,4,4,,
C[C@@H]1[C@H](O)[C@@H](C)/C=C/C=C/C=C/C=C/C=C/C=C/C=C/[C@H](O[C@H]2O[C@@H](C)[C@H](O)[C@@H](N)[C@H]2O)C[C@@H]2O[C@](O)(C[C@@H](O)[C@H](O)CC[C@@H](O)C[C@@H](O)C[C@@H](O)CC(=O)O[C@H]1C)C[C@H](O)[C@H]2C(=O)NCCCO,1,1,2,2,4,0.09,0.27
C[C@@H]1[C@H](O)[C@@H](C)/C=C/C=C/C=C/C=C/C=C/C=C/C=C/[C@H](O[C@H]2O[C@@H](C)[C@H](O)[C@@H](N)[C@H]2O)C[C@@H]2O[C@](O)(C[C@@H](O)[C@H](O)CC[C@@H](O)C[C@@H](O)C[C@@H](O)CC(=O)O[C@H]1C)C[C@H](O)[C@H]2C(=O)N[C@H]1[C@H](O)[C@@H](O)[C@H](CO)O[C@H]1O,1,1,2,8,3,,
COC(=O)[C@@H](NC(=O)[C@H]1[C@@H]2C[C@@H](O[C@H]3O[C@@H](C)[C@H](O)[C@@H](N)[C@H]3O)/C=C/C=C/C=C/C=C/C=C/C=C/C=C/[C@H](C)[C@@H](O)[C@@H](C)[C@H](C)OC(=O)C[C@H](O)C[C@H](O)C[C@H](O)CC[C@@H](O)[C@H](O)C[C@](O)(C[C@@H]1O)O2)C(C)C,2,2,4,8,,,
C[C@@H]1[C@H](O)[C@@H](C)/C=C/C=C/C=C/C=C/C=C/C=C/C=C/[C@H](O[C@H]2O[C@@H](C)[C@H](O)[C@@H](N)[C@H]2O)C[C@@H]2O[C@](O)(C[C@@H](O)[C@H](O)CC[C@@H](O)C[C@@H](O)C[C@@H](O)CC(=O)O[C@H]1C)C[C@H](O)[C@H]2C(=O)NCCO,2,4,4,4,3,,
C[C@@H]1[C@H](O)[C@@H](C)/C=C/C=C/C=C/C=C/C=C/C=C/C=C/[C@H](O[C@H]2O[C@@H](C)[C@H](O)[C@@H](NC[C@]3(O)OC[C@@H](O)[C@@H](O)[C@@H]3O)[C@H]2O)C[C@@H]2O[C@](O)(C[C@@H](O)[C@H](O)CC[C@@H](O)C[C@@H](O)C[C@@H](O)CC(=O)O[C@H]1C)C[C@H](O)[C@H]2C(=O)O,1,1,2,8,5,,
C[C@@H]1[C@H](O)[C@@H](C)/C=C/C=C/C=C/C=C/C=C/C=C/C=C/[C@H](O[C@H]2O[C@@H](C)[C@H](O)[C@@H](NC[C@]3(O)OC[C@@H](O)[C@H](O)[C@@H]3O)[C@H]2O)C[C@@H]2O[C@](O)(C[C@@H](O)[C@H](O)CC[C@@H](O)C[C@@H](O)C[C@@H](O)CC(=O)O[C@H]1C)C[C@H](O)[C@H]2C(=O)O,1,1,2,8,8,,
C[C@@H]1[C@H](O)[C@@H](C)/C=C/C=C/C=C/C=C/C=C/C=C/C=C/[C@H](O[C@H]2O[C@@H](C)[C@H](O)[C@@H](N)[C@H]2O)C[C@@H]2O[C@](O)(C[C@@H](O)[C@H](O)CC[C@@H](O)C[C@@H](O)C[C@@H](O)CC(=O)O[C@H]1C)C[C@H](O)[C@H]2C(=O)NC(C)(CO)CO,4,4,4,16,,,
C[C@@H]1[C@H](O)[C@@H](C)/C=C/C=C/C=C/C=C/C=C/C=C/C=C/[C@H](O[C@H]2O[C@@H](C)[C@H](O)[C@@H](N)[C@H]2O)C[C@@H]2O[C@](O)(C[C@@H](O)[C@H](O)CC[C@@H](O)C[C@@H](O)C[C@@H](O)CC(=O)O[C@H]1C)C[C@H](O)[C@H]2C(=O)NC1C2CC3CC(C2)CC1C3 (stereo partly specified),4,4,4,8,,,
COC(=O)[C@H](C)NC(=O)[C@H]1[C@@H]2C[C@@H](O[C@H]3O[C@@H](C)[C@H](O)[C@@H](N)[C@H]3O)/C=C/C=C/C=C/C=C/C=C/C=C/C=C/[C@H](C)[C@@H](O)[C@@H](C)[C@H](C)OC(=O)C[C@H](O)C[C@H](O)C[C@H](O)CC[C@@H](O)[C@H](O)C[C@](O)(C[C@@H]1O)O2,2,2,4,8,,,
C[C@@H]1[C@H](O)[C@@H](C)/C=C/C=C/C=C/C=C/C=C/C=C/C=C/[C@H](O[C@H]2O[C@@H](C)[C@H](O)[C@@H](NCCCN)[C@H]2O)C[C@@H]2O[C@](O)(C[C@@H](O)[C@H](O)CC[C@@H](O)C[C@@H](O)C[C@@H](O)CC(=O)O[C@H]1C)C[C@H](O)[C@H]2C(=O)O,2,4,4,4,45,,
C[C@@H]1[C@H](O)[C@@H](C)/C=C/C=C/C=C/C=C/C=C/C=C/C=C/[C@H](O[C@H]2O[C@@H](C)[C@H](O)[C@@H](NCc3ccc(N(C)C)cc3)[C@H]2O)C[C@@H]2O[C@](O)(C[C@@H](O)[C@H](O)CC[C@@H](O)C[C@@H](O)C[C@@H](O)CC(=O)O[C@H]1C)C[C@H](O)[C@H]2C(=O)O,2,2,4,> 16,,,
C[C@@H]1[C@H](O)[C@@H](C)/C=C/C=C/C=C/C=C/C=C/C=C/C=C/[C@H](O[C@H]2O[C@@H](C)[C@H](O)[C@@H](NCc3ccccc3S(=O)(=O)O)[C@H]2O)C[C@@H]2O[C@](O)(C[C@@H](O)[C@H](O)CC[C@@H](O)C[C@@H](O)C[C@@H](O)CC(=O)O[C@H]1C)C[C@H](O)[C@H]2C(=O)O,4,4,4,> 16,,,
C[C@@H]1[C@H](O)[C@@H](C)/C=C/C=C/C=C/C=C/C=C/C=C/C=C/[C@H](O[C@H]2O[C@@H](C)[C@H](O)[C@@H](NC[C@]3(O)OC[C@@H](O)[C@@H](O[C@@H]4O[C@H](CO)[C@H](O)[C@H](O)[C@H]4O)[C@@H]3O)[C@H]2O)C[C@@H]2O[C@](O)(C[C@@H](O)[C@H](O)CC[C@@H](O)C[C@@H](O)C[C@@H](O)CC(=O)O[C@H]1C)C[C@H](O)[C@H]2C(=O)O,2,2,2,8,4,,
C[C@@H]1[C@H](O)[C@@H](C)/C=C/C=C/C=C/C=C/C=C/C=C/C=C/[C@H](O[C@H]2O[C@@H](C)[C@H](O)[C@@H](N)[C@H]2O)C[C@@H]2O[C@](O)(C[C@@H](O)[C@H](O)CC[C@@H](O)C[C@@H](O)C[C@@H](O)CC(=O)O[C@H]1C)C[C@H](O)[C@H]2C(=O)N(C)CC(O)C(O)C(O)C(O)CO (stereo partly specified),4,4,4,> 16,,,
C[C@@H]1[C@H](O)[C@@H](C)/C=C/C=C/C=C/C=C/C=C/C=C/C=C/[C@H](O[C@H]2O[C@@H](C)[C@H](O)[C@@H](NC(=O)C(N)CCCCN)[C@H]2O)C[C@@H]2O[C@](O)(C[C@@H](O)[C@H](O)CC[C@@H](O)C[C@@H](O)C[C@@H](O)CC(=O)O[C@H]1C)C[C@H](O)[C@H]2C(=O)O (stereo partly specified),8,8,16,> 16,,,
